The results in this text go back to ChEMBL document CHEMBL2057093, “New oxirane derivatives of 1,4-naphthoquinones and their evaluation against T. cruzi epimastigote forms” (Bioorg Med Chem, 2012).

One may read the IC50 as the concentration that gives 50% inhibition. Broadly, the CC50 is the concentration giving 50% cytotoxicity.

Bounds are passed on as bounds.

Data set [1] deals with Trypanosoma cruzi. Put plainly: Antitrypanosomal activity against Trypanosoma cruzi Y epimastigotes after 72 hrs by Neubauer counter-based microscopic analysis. Type of data set: functional, organism-based. The method, boiled down: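 T. cruzi Y epimastigotes (10^6 cells/mL) grown in BHI medium with 10% fetal bovine serum at 28 °C and exposed to compounds from 5 mM DMSO stocks for 72 h. Parasites counted directly in a Neubauer chamber by light microscopy. Untreated and 1% DMSO (v/v) cultures served as negative controls. IC50 (50% growth inhibition) computed by Probit analysis.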

Data set [2] in a line: Cytotoxicity against african green monkey Vero cells after 72 hrs by spectrophotometric analysis. Type of data set: cell-based. The conditions noted are these: chlorocebus sabaeus. In outline:
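VERO kidney fibroblasts kept in DMEM with 5% fetal bovine serum and HEPES. Seeded at 10^5 cells/well and allowed to adhere 24 h at 37 °C, then exposed to compounds for 72 h. Cells were PBS-washed, fixed in 0.2% formaldehyde, stained 1 h with 0.2% Coomassie Brilliant Blue R-250, and eluted with 1% SDS. Absorbance read at 595 nm. CC50 by Probit from triplicate runs.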

The subject of data set [3] is Trypanosoma cruzi. Put plainly: Antitrypanosomal activity against Trypanosoma cruzi Y epimastigotes assessed as cell death at 50 uM after 72 hrs by propidium iodide staining-based flow cytometric analysis. In kind it is functional. In outline: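 T. cruzi Y epimastigotes at 5 × 10^5 cells/mL exposed to compound at 50 µM for 72 h. Cells then centrifuged (1500 g), washed in PBS and stained with 30 µg/mL propidium iodide for 15 min. Flow cytometry acquired 10,000 events in the epimastigote gate, and PI-positive cells were counted as dead. Mean and SD from at least two independent experiments in duplicate.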
A general note: A flow cytometer gives signals particle by particle.

On to `O=C(Cn1ccnc1[N+](=O)[O-])NCc1ccccc1` [BENZNIDAZOLE], for which, in the data set with Trypanosoma cruzi [1], the midpoint of inhibition, the IC50, lay at 11.5 µM. The CC50 at 72 h in data set [2] was 48 µM. For the same molecule, in the data set with Trypanosoma cruzi [3], the Activity is 26.8%.

`C=CCOC1=CC(=O)c2ccccc2C1=O`: it took 0.02 µM to reach half-maximal inhibition in the data set on Trypanosoma cruzi [1] (IC50). The same molecule returned a CC50 at 72 h in data set [2] of less than 1 µM. The Activity in the data set on Trypanosoma cruzi [3] is on record as 86.3%.

`O=C1C(Cl)=C(Cl)C(=O)c2ccccc21` [Dichlon] displayed an IC50 with Trypanosoma cruzi [1] of 0.09 µM. In data set [2], this molecule gave a CC50 at 72 h of 6.3 µM. Also, the Activity in the data set with Trypanosoma cruzi [3] was 84.3%.

In the data set on Trypanosoma cruzi [1], `CC1(C)CCC2=C(O1)c1ccccc1C(=O)C2=O` [LAPACHONE] displayed an IC50 of less than 3.1 µM. Also, the half-maximal cytotoxic concentration (CC50) at 72 h in data set [2] is less than 3.1 µM. The Activity with Trypanosoma cruzi [3] was 91.3%.

In the data set with Trypanosoma cruzi [1], `O=C1C(Cl)=C(Cl)C2(CO2)c2ccccc21` (stereo not given) gave an IC50 of 9.48 µM. Also, in data set [2], half-maximal cytotoxicity (CC50 at 72 h) was put at 19 µM. The Activity in the data set on Trypanosoma cruzi [3] was determined as 84.7%.

For `COC1=CC(=O)c2ccccc2C12CO2` (stereo not given), the midpoint of inhibition with Trypanosoma cruzi [1], the IC50, lay at 1.13 µM. The same molecule registered a CC50 at 72 h in data set [2] of 44 µM. Besides, in the data set with Trypanosoma cruzi [3], the Activity amounted to 74.2%.

In the data set with Trypanosoma cruzi [1], `CC1(C)CCC2=C(O1)C1(CO1)C1=C(CCCC1)C2=O` (stereo not given) returned an IC50 of 16.4 µM. Further, the midpoint of cytotoxicity in data set [2], the CC50 at 72 h, lay at 58.1 µM. In addition, the Activity in the data set with Trypanosoma cruzi [3] is recorded as 17.9%.

In the case of `CC1(C)CCC2=C(O1)C1(CO1)c1ccccc1C2=O` (stereo not given), in the data set on Trypanosoma cruzi [1], the IC50 is 0.05 µM. This molecule also showed a CC50 at 72 h in data set [2] of more than 50 µM. In addition, the Activity with Trypanosoma cruzi [3] was 85.6%.

As for `CC1(C)CC2=C(O1)C(=O)c1ccccc1C2=O`, 8.8 µM corresponded to half-maximal inhibition in the data set on Trypanosoma cruzi [1] (IC50). The molecule also registered a CC50 at 72 h in data set [2] of 2.7 µM. Also, the Activity with Trypanosoma cruzi [3] is listed as 91.4%.

The molecule `COC1=CC(=O)c2ccccc2C1=O` [2-Methoxy-1,4-naphthoquinone] displayed an IC50 in the data set on Trypanosoma cruzi [1] of 3.19 µM. In data set [2], the midpoint of cytotoxicity, the CC50 at 72 h, lay at 13 µM. For the same molecule, the Activity in the data set on Trypanosoma cruzi [3] turned out to be 82.3%.

Molecule `CC1(C)CCC23CC2(O1)C(=O)c1ccccc1C3=O` (stereo not given) returned an IC50 in the data set on Trypanosoma cruzi [1] of 60.9 µM. Besides, the midpoint of cytotoxicity in data set [2], the CC50 at 72 h, lay at 66 µM. Further, the Activity with Trypanosoma cruzi [3] was found to be 3.1%.

`CC1(C)CCC2=C(O1)C(=O)C1=C(CCCC1)C2=O` yielded an IC50 in the data set on Trypanosoma cruzi [1] of 16.3 µM. Also, in data set [2], it took 11.7 µM to reach half-maximal cytotoxicity (CC50 at 72 h). The Activity in the data set with Trypanosoma cruzi [3] was 84.2%.

The molecule `CC1(C)CCC2=C(O1)C(=O)c1ccccc1C2=O` [ALPHA-LAPACHONE] gave an IC50 with Trypanosoma cruzi [1] of 3.19 µM. Further, the CC50 at 72 h in data set [2] stood at 1.2 µM. The Activity in the data set with Trypanosoma cruzi [3] is on record as 82.7%.

Turning to `C=CCOC1=CC(=O)c2ccccc2C12CO2` (stereo not given), inhibition in the data set with Trypanosoma cruzi [1] was half-maximal at 0.2 µM (IC50). Further, in data set [2], the CC50 at 72 h was less than 1 µM. Besides, the Activity in the data set with Trypanosoma cruzi [3] turned out to be 84.5%.

Regarding `CC1(C)CC2=C(O1)C1(CO1)c1ccccc1C2=O` (stereo not given), in the data set with Trypanosoma cruzi [1], half-maximal inhibition (IC50) was put at 19.3 µM. For the same molecule, the midpoint of cytotoxicity in data set [2], the CC50 at 72 h, lay at 19 µM. In the data set with Trypanosoma cruzi [3], the Activity came to 88.5%.
